Our source for the cytotoxicity values is ChEMBL document CHEMBL4513216, “Probing the Open Global Health Chemical Diversity Library for Multistage-Active Starting Points for Next-Generation Antimalarials” (ACS Infect Dis, 2020).

A short description of the series: Toxicity liver stage against HepG2, at 10uM. The class given is cell-based. Set-up: test concentration 10 uM, cell line HepG2-A16-CD81EGFP. Conditions: human, HepG2-A16-CD81EGFP cells; read-out: INHIBITION
Summed up: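 Uninfected HepG2-A16-CD81EGFP cells, 3 × 10^3 per well, 1536-well, plated on prespotted compound at 10 μM final, parasite-free screening media added to match infected plates; puromycin 10 μM positive, DMSO 0.5% negative; run in parallel with 48 h PbLuc assay at 37 °C, 5% CO2; viability by CellTiter-Glo luminescence, normalized to controls.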
Consider `CCOCCCNC(=O)NCc1c(C)nn(C)c1C`, for which the cytotoxicity at 10 µM is -5.28%.

Regarding `O=C(Nc1cccc2c1CCCC2)c1cccnc1N1CCCNCC1`, the cytotoxicity at 10 µM was determined as 6.84%. As to `CC(=O)N1N=C(c2cccs2)OC1C(=O)NCc1ccc(C)o1` (stereo not drawn), the cytotoxicity at 10 µM was -4.67%. The same measure for `OCc1cc2ccccc2nc1N1CCCCC1`: 14.1%; for `COc1cc(OC)cc(C(=O)Nc2ncnc3c2CCC3)c1`: -179%. The figure for `O=C(NCCn1ccc(-c2ccncc2)n1)C1CC1` is -2.08%; for `CCN1CC[C@]2(CN(C(=O)[C@H]3CCCO3)C[C@H]2c2ccccc2)C1=O` it is 5.98%. On to `O=C(C1CCOC1)N1C[C@H]2CN(c3ccccc3)C(=O)[C@H]2C1` (stereo partly drawn), for which the cytotoxicity at 10 µM was -123%.

As for `Cc1cnc(N2CCCC3(COCCN(c4ccc(C)nn4)C3)C2)nc1` (stereo not drawn), the cytotoxicity at 10 µM is -126%.

Regarding `CCCN(CCC)c1ncc(S(=O)(=O)c2ccccc2)c(N)n1`, the cytotoxicity at 10 µM was -2.26%. The figure for `Cc1cc(C(=O)N(C)Cc2cccs2)nc(N2CCCCC2)n1` is 17.5%. The same measure for `CN(C)CC(=O)N1CCCC1c1cncc(Oc2ccc(F)cc2)n1` (stereo not drawn): -10.9%; for `O=C(c1c[nH]c(=O)[nH]c1=O)N1CCCC(c2cnccn2)C1` (stereo not drawn): -3.58%. The figure for `C[C@]1(O)CN(CCC(N)=O)CC[C@@H]1Oc1cccc(F)c1` is -0.224%; for `Cn1nc(C2CCCNC2)c2c(C(=O)NC3CC3)cc(C3CC3)nc21` (stereo not drawn) it is 14.5%; for `Cc1ccc(CN2CCCC23Cc2ccccc2CNC3=O)cc1` (stereo not drawn) it is 8.82%. Turning to `Cc1nc(CNC(=O)Nc2cc(F)ccc2N2CCN(C)CC2)no1`, the cytotoxicity at 10 µM was -8.8%.

On to `CCc1noc(CN2CCN(C(=O)Cc3ccc(F)cc3)CC2)n1`, for which the cytotoxicity at 10 µM amounted to 10.4%.

In the case of `CCOc1ccccc1N(C)Cc1nccn1C`, the cytotoxicity at 10 µM is -3.83%.

For `CN(Cc1ccc(C(=O)O)cc1)C(=O)c1sccc1OC(F)F`, the cytotoxicity at 10 µM was -6.59%. For `O=C(CCC1CCCO1)NCCN1CCCCC1` (stereo not drawn), the cytotoxicity at 10 µM was -3.79%. The figure for `CN(c1ncc(S(N)(=O)=O)s1)C1CCC1` is 4.13%; for `CC(C)c1csc(C2CCCN(C(=O)c3ccc(=O)n(C)c3)C2)n1` (stereo not drawn) it is -48.2%; for `Cc1cccc(C(=O)N2CCN(C)CC2)c1NC(=O)c1ccncc1` it is -10.8%. The same measure for `Cc1n[nH]c(NC(=O)c2ccc(COCC(F)(F)F)cc2)c1C`: -0.81%; for `Cc1ccc(C(NC(=O)C2CC2)c2cccc(S(C)(=O)=O)c2)cc1` (stereo not drawn): -9.8%. The same measure for `CC(C)(C)c1nc(CC(=O)Nc2cnccc2O)cs1`: 9.09%. With `C=C(C)CN1CCC(NC(=O)Nc2ccc(F)c(C(=O)NC)c2)CC1`, the cytotoxicity at 10 µM is 5.58%.

`CCc1noc(CS(=O)(=O)Cc2ccccc2Cl)n1`: the cytotoxicity at 10 µM was -6.75%. The same measure for `CCN(CC)C(=O)COc1nc(C(C)C)no1`: 3.6%; for `O=C(c1ccc2nccn2c1)N1CCCC1c1noc(C2CC2)n1` (stereo not drawn): -4.68%.

As for `O=C(CN1CCOC(c2ccc(Cl)s2)C1)NCc1ccco1` (stereo not drawn), the cytotoxicity at 10 µM is -3.09%.

For the molecule `CN(C)c1ccc(NC(=O)C2CN(Cc3ccccc3)CCO2)cn1` (stereo not drawn), the cytotoxicity at 10 µM amounted to 4.46%.

Regarding `COCCNC(=O)CN(C)Cc1ccc(F)cc1Cl`, the cytotoxicity at 10 µM is -1.02%. For the molecule `Cc1cc(CNC(=O)NCc2ccccc2N2CCOCC2)no1`, the cytotoxicity at 10 µM was determined as 1.15%.

In the case of `O=C(Nc1nnc[nH]1)C(c1cccc(F)c1)N1CCOCC1` (stereo not drawn), the cytotoxicity at 10 µM was -9.07%. The figure for `CNC(=O)CS(=O)(=O)Cc1ccc(OC)c(F)c1` is -6.7%; for `NC(=O)CCSCc1ccc(Br)c(F)c1` it is -4.81%; for `CN(Cc1ccccc1)CC(C)(C)NC(=O)c1ccc(C(N)=O)cn1` it is -0.616%. Turning to `O=S1(=O)CCC(CNS(=O)(=O)N2CCc3ccccc3C2)C1` (stereo not drawn), the cytotoxicity at 10 µM is -10.7%.

As for `COc1ccc(CN2CCC(C(N)=O)CC2)cc1SC(F)(F)F`, the cytotoxicity at 10 µM was -20.3%. The figure for `CN(Cc1nnc2n1CCC2)S(=O)(=O)c1ccc(Br)cc1Cl` is -6.08%; for `CCC(=O)NC1CCCN(C(=O)Nc2cc(-c3ccccc3)on2)C1` (stereo not drawn) it is 6.64%. With `CCC1CN(CC(=O)NCCC#N)CCO1` (stereo not drawn), the cytotoxicity at 10 µM was determined as 2.28%. The same measure for `N#Cc1ccnc(SCC2CN=C(N3CCOCC3)S2)c1` (stereo not drawn): -22.9%; for `CN(Cc1ccc([S+](C)[O-])cc1)c1cncc(Cl)n1` (stereo not drawn): -10.6%. For `Cc1cccc(C(C)CNC(=O)N2CCC3(C2)OCCO3)c1` (stereo not drawn), the cytotoxicity at 10 µM turned out to be 16.1%. The same measure for `COc1cc(C)c(NC(=O)NCCn2cccc2)cc1OC`: 0.414%. The figure for `Cc1ccc(F)c(N2CCCC(Nc3nccn4cnnc34)C2=O)c1` (stereo not drawn) is -0.115%; for `Cc1nnc(NCC2(c3ccc(Cl)cc3Cl)CCOCC2)c(C#N)c1C` it is 1.98%. The same measure for `CN1CC[C@]2(CN(CC3CC3)C[C@H]2c2ccccc2)C1=O`: 3.15%; for `COCC1c2nnn(C)c2CCN1C(=O)COc1ccccc1OC` (stereo not drawn): -105%; for `CCN1C[C@H]2CCN(C(=O)Cc3cccc(OC)c3)CC[C@H]2S1(=O)=O`: 9.86%. In the case of `O=C1CCCN1Cc1nnc2n1CCCN(C(=O)c1ccc[nH]1)C2`, the cytotoxicity at 10 µM is -107%. On to `O=C(c1ccoc1)N1CC[C@@H]2O[C@@H](COCc3ccccn3)CC[C@@H]21`, for which the cytotoxicity at 10 µM was -71.1%.

As to `c1cnc(N2CCCC3(CCN(Cc4ccsc4)C3)C2)nc1` (stereo not drawn), the cytotoxicity at 10 µM was -83.2%. With `c1cc(CN2CCOCC3(CCN(C4CCOCC4)C3)C2)ccn1` (stereo not drawn), the cytotoxicity at 10 µM was 0.866%. Regarding `O=C1NC2(CCNCC2)CC1c1cccnc1` (stereo not drawn), the cytotoxicity at 10 µM came to 1.77%. The figure for `CNCC[C@H]1CC(C)(C)Oc2ccc(C)cc21` is 0.526%. With `CC(C)N(C)C(=O)C1CCC(=O)N(CCc2cccc(F)c2)C1` (stereo not drawn), the cytotoxicity at 10 µM was -4.57%.

With `Cc1csc(N2CCN(C3CCc4ccccc4C3)CC2)n1` (stereo not drawn), the cytotoxicity at 10 µM is 2.01%. The figure for `O=c1cc(N2CCCC2)cnn1CCc1cccc(F)c1` is -12.8%.

In the case of `CCN(Cc1ccncc1)C(=O)c1cc(C)c(C)c(S(N)(=O)=O)c1`, the cytotoxicity at 10 µM was -2.33%.

As for `CC(C)(O)CCc1ccc(C(=O)N2CCN(CC(F)(F)F)CC2)cc1`, the cytotoxicity at 10 µM was 6.16%. The same measure for `CCN(CC1CCOCC1)C(=O)C1CC(=O)N(Cc2cccnc2)C1` (stereo not drawn): 0.719%; for `CC(Cn1cnc2cn(C)nc2c1=O)Oc1cccnc1` (stereo not drawn): -11.7%. With `CCCc1nc(N(C)CCN2CCCCCC2)c2cnn(C)c2n1`, the cytotoxicity at 10 µM is 3.22%. The same measure for `O=C1CC[C@@H](C(=O)N2CCc3[nH]nc(COc4cccc(Cl)c4)c3C2)N1`: -52.1%; for `O=C(CO)N1CC[C@@H](N2CCN(c3ccccc3F)CC2)[C@H](O)C1`: -46%. For `CN(CCCc1cnn(C)c1)Cc1cc2n(n1)CCNC2`, the cytotoxicity at 10 µM was 11.1%. For the molecule `CCCc1nnc(N[C@H](C)c2ccc(OC)cc2)o1`, the cytotoxicity at 10 µM is -19.9%. Consider `CC(C)CN1CCC(NCCNc2cccnc2)CC1`, for which the cytotoxicity at 10 µM is -5.25%. Turning to `CCC(C)N(Cc1cccnc1)Cc1ccc2c(c1)OCCO2` (stereo not drawn), the cytotoxicity at 10 µM is -2.83%. The same measure for `CCn1cc(CN2CCCC(CO)(CCc3ccccc3)C2)c(C)n1` (stereo not drawn): -4.63%; for `Cc1cc(N2CCN(Cc3ccc(-c4cc[nH]n4)o3)CC2)cc(C)n1`: 2.17%; for `CCn1cc(-c2cc(C(F)F)n3nc(CC(=O)O)nc3n2)cn1`: -9.49%.

Turning to `O=C(c1csc(C2CC2)n1)N1CCCCC1Cn1cccn1` (stereo not drawn), the cytotoxicity at 10 µM was determined as 0.745%.

With `CCCc1nc(C)c(C(=O)NCCn2nc3ccccn3c2=O)s1`, the cytotoxicity at 10 µM is -10.1%. The figure for `CN1CCCN(C(=O)NCc2cccnc2-n2cccn2)CC1` is -17.9%. The same measure for `COc1ccc(CNc2cnn(C)c(=O)c2Cl)cc1`: -3.45%. The figure for `c1cnnc(N2CCCC2CNc2ncnc3ccsc23)c1` (stereo not drawn) is -8.87%. `CNC(=O)C1CCN(CC(=O)Nc2cc(C(C)C)no2)CC1`: the cytotoxicity at 10 µM is -8.01%. The same measure for `CC(C)(C)c1cc(NC(=O)CN2CCCC2Cn2cccn2)on1` (stereo not drawn): -15.3%. Take `COc1c(CNCCNC(=O)c2ccc(C)cc2)c(C)nn1C`: the cytotoxicity at 10 µM is -3.39%. The figure for `CC1CN(CC(=O)Nc2cccnc2)CCN1c1nccs1` (stereo not drawn) is -3.59%; for `Cc1cnn(CCNCC(O)COc2c(C)ccc(C)c2C)c1` (stereo not drawn) it is -8.78%; for `CCc1n[nH]c(C2CN(C(=O)Cn3ccccc3=O)CCO2)n1` (stereo not drawn) it is -0.746%. With `CCn1cnnc1C1CCN(C(=O)COc2ccccc2)CC1`, the cytotoxicity at 10 µM is 1.3%. The same measure for `O=C(Nc1nc2c(s1)CNCC2)C1CC1`: -0.0154%; for `CCOC(=O)N1CCN(c2nc(NC3CC3)c3ccccc3n2)CC1`: -0.529%.

As for `Cn1cc(C(=O)NCc2cn3c(n2)CN(Cc2ccccn2)CC3)cn1`, the cytotoxicity at 10 µM is -13.7%. The same measure for `CN(C)C(=O)NCc1ncn2c1CN(Cc1cccs1)CCC2`: 8.07%. The same measure for `Cc1cnc(N2CCOC3(CCCN(C)C3)C2)nc1` (stereo not drawn): 8.25%. The same measure for `Cc1cccc(COC[C@@]23CCC[C@@H]2CN(S(=O)(=O)N(C)C)C3)n1`: -6.87%. `CC[C@@H]1N(Cc2ccsc2)CCC[C@]12CCC(=O)N2CCOC`: the cytotoxicity at 10 µM was determined as 7.36%. As to `c1cc(CNCc2cccc3c2OCCCO3)cc(Cn2cncn2)c1`, the cytotoxicity at 10 µM is 8.1%. The figure for `CCOc1c(OC)cc(C=Cc2ncc(C(=O)NC)s2)cc1OC` is 1.62%; for `CN(C)C(=O)CN1C[C@H]2CC[C@@H](C1)N(C/C=C/c1ccc(F)cc1)C2` it is -7.65%.
